In ChEMBL document CHEMBL1122650, “Synthesis and central nervous system properties of 2-[(alkoxycarbonyl)amino]-4(5)-phenyl-2-imidazolines” (J Med Chem, 1984):
The source made the active and inactive calls. No cut-off for these calls is given here.

tested on: not listed separately; assay: HPLC capacity factor (k'); type: ADME; settings: not given

Row | SMILES | Log k'
1 | COC(=O)NC1=NC(c2ccccc2C)CN1C (stereo unspecified) | 0.37
2 | COC(=O)NC1=NC(c2ccccc2-c2ccccc2)CN1 (stereo unspecified) | 1.06
3 | COC(=O)NC1=NC(c2cccc(OC)c2)CN1 (stereo unspecified) | -0.07
4 | COC(=O)NC1=NC(c2c(Cl)cccc2Cl)CN1 (stereo unspecified) | 0.3
5 | CCOC(=O)NC1=NC(c2cc(C)ccc2C)CN1 (stereo unspecified) | 0.88
6 | CCOC(=O)NC1=NC(c2ccc(F)cc2)CN1C (stereo unspecified) | 0.48
7 | COC(=O)NC1=NC(c2ccccc2F)CN1C (stereo unspecified) | 0.14
8 | COC(=O)NC1=NCC(c2c(Cl)cccc2Cl)N1C (stereo unspecified) | 0.54
9 | COC(=O)NC1=NC(c2ccc(C(C)C)cc2)CN1 (stereo unspecified) | 0.99

tested on: Mus musculus; assay: Evaluated in vivo for reserpine hypothermia after oral administration in mouse. Minimum active dose was reported; Inactive; type: functional, organism-based; settings: not given
In short: (§1)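 Male HLa (ICR) BR mice, 18-24 g, in groups of eight; reserpine 5 mg/kg ip given 2 h before oral test compound as aqueous solution. Rectal temperature taken hourly; 1-4-h hypothermia assessed by analysis of variance.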

Row | SMILES | ED50
10 | COC(=O)NC1=NC(c2ccccc2F)CN1C (stereo unspecified) | inactive

species on record: Mus musculus; assay: Inhibition of radioactive NE [3H]norepinephrine uptake into mouse heart; type: functional; settings: not given
In short: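 Mice dosed ip (aqueous solution) before iv [3H]NE; hearts removed 3 h after label, washed, weighed, dissolved in Protosol and counted as dpm per mg tissue. Dose-response from linear regression.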

Row | SMILES | ED50 [mg/kg]
11 | COC(=O)NC1=NC(c2c(Cl)cccc2Cl)CN1 (stereo unspecified) | 14.2

species on record: Mus musculus; assay: Evaluated for antagonism of reserpine induced hypothermia;I= Inactive; type: functional, organism-based; settings: not given; in short: as §1

Row | SMILES | HYPO
12 | CCOC(=O)NC1=NCC2c3ccccc3CCN12 (stereo unspecified) | inactive
13 | COC(=O)NC1=NC(c2cccc(OC)c2)CN1 (stereo unspecified) | inactive
14 | COC(=O)NC1=NC(c2ccc(C(C)C)cc2)CN1 (stereo unspecified) | inactive

species on record: Mus musculus; assay: Mouse behavior activity was determined; Dwk=Depressant Weak; type: functional, organism-based; settings: not given
In short: (§2)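 Male Simonsen (ICR) fBR mice, 18-24 g, groups of three, given 3, 10, 30, 100, 300 or 1000 mg/kg ip as aqueous solution and observed for behavioral profile; deaths followed up to 7 days.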

Row | SMILES | Mouse behavior activity
15 | COC(=O)NC1=NC(c2c(Cl)cccc2Cl)CN1 (stereo unspecified) | Depressant
16 | COC(=O)NC1=NC(c2ccccc2F)CN1C (stereo unspecified) | Depressant Weak
17 | COC(=O)NC1=NC(c2ccc(C(C)C)cc2)CN1 (stereo unspecified) | Depressant - weak

species on record: Mus musculus; assay: Mouse behavior activity was determined;D= Depressant; type: functional, organism-based; settings: not given; in short: as §2

Row | SMILES | Mouse behavior activity
18 | CN(C)CCC=C1c2ccccc2COc2ccccc21 [DOXEPIN] | Depressant
19 | COC(=O)NC1=NCC2c3ccccc3CCN12 (stereo unspecified) | Depressant
20 | COC(=O)NC1=NC(c2ccccc2C)CN1C (stereo unspecified) | Depressant
21 | COC(=O)NC1=NC(c2ccccc2-c2ccccc2)CN1 (stereo unspecified) | Depressant
22 | COC(=O)NC1=NC(c2ccccc2F)CN1 (stereo unspecified) | Depressant
23 | COC(=O)NC1=NC(c2cccc(OC)c2)CN1 (stereo unspecified) | Depressant

species on record: Mus musculus; assay: Compound was evaluated for maximal electroshock antagonism (MES) against mice; type: functional; settings: not given
In short: (§3)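 Male HLa (ICR) BR mice, groups of eight to ten, dosed ip (aqueous solution) 15 min before transcorneal electroshock (50 mA, 0.2 s). End point: abolition of tonic hind-limb extension; quantal ED50 by Litchfield-Wilcoxon.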

Row | SMILES | ED50 [mg/kg]
24 | CN(C)CCC=C1c2ccccc2COc2ccccc21 [DOXEPIN] | 16
25 | COC(=O)NC1=NC(c2cc(Cl)cc(Cl)c2)CN1C (stereo unspecified) | 44
26 | CCOc1ccccc1OCC1CNCCO1 (stereo unspecified) [VILOXAZINE] | 17
27 | COC(=O)NC1=NC(c2ccccc2C)CN1C (stereo unspecified) | 68
28 | COC(=O)NC1=NC(c2ccccc2F)CN1 (stereo unspecified) | 54
29 | CCOC(=O)NC1=NC(c2ccc(F)cc2)CN1C (stereo unspecified) | 100
30 | COC(=O)NC1=NC(c2ccccc2F)CN1C (stereo unspecified) | 74
31 | COC(=O)NC1=NCC(c2c(Cl)cccc2Cl)N1C (stereo unspecified) | 22

species on record: Mus musculus; assay: Compound was evaluated for maximal electroshock antagonism (MES) against mice; Inactive; type: functional, organism-based; settings: not given; in short: as §3

Row | SMILES | ED50
32 | COC(=O)NC1=NCC(c2ccccc2)N1C (stereo unspecified) | inactive
33 | CN1CC(c2c(Cl)cccc2Cl)N=C1N (stereo unspecified) | inactive
34 | CN1C(N)=NCC1c1cccc(Cl)c1 (stereo unspecified) | inactive
35 | COC(=O)NC1=NC(c2cccc(OC)c2)CN1 (stereo unspecified) | inactive
36 | COC(=O)NC1=NC(c2c(Cl)cccc2Cl)CN1 (stereo unspecified) | inactive
37 | CCOC(=O)NC1=NC(c2cc(C)ccc2C)CN1 (stereo unspecified) | inactive
38 | COC(=O)NC1=NC(C)(c2ccccc2)CN1 (stereo unspecified) | inactive
39 | COC(=O)NC1=NC(c2ccc(C(C)C)cc2)CN1 (stereo unspecified) | inactive

tested on: Mus musculus; assay: Reserpine hypothermia antagonism in mouse administered perorally with 5 mg/kg of reserpine 2 hour prior to test compound administration; type: functional; settings: route oral

Row | SMILES | Reserpine hypothermia [mg/kg]
40 | COC(=O)NC1=NC(c2c(Cl)cccc2Cl)CN1 (stereo unspecified) | 0.15

species on record: Mus musculus; assay: Righting ability was determined in mice after rapid rolling (aroused); type: functional; settings: not given
In short: (§4)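 Male Simonsen (ICR) fBR mice, 18-24 g, groups of ten, dosed with aqueous compound. Righting ability checked before (unaroused) and after (aroused) rapid rolling in the hand; ED50 by Litchfield-Wilcoxon method.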

Row | SMILES | Loss of righting reflex [mg/kg]
41 | COC(=O)NC1=NC(c2ccccc2F)CN1 (stereo unspecified) | 234
42 | COC(=O)NC1=NC(c2cccc(OC)c2)CN1 (stereo unspecified) | 197

species on record: Mus musculus; assay: Righting ability was determined in mice […] rapid rolling (aroused); type: functional; settings: not given; in short: as §4

Row | SMILES | Loss of righting reflex [mg/kg]
43 | CN(C)CCC=C1c2ccccc2COc2ccccc21 [DOXEPIN] | 43

species on record: Mus musculus; assay: Righting ability was determined in mice before rapid rolling (unaroused); type: functional; settings: not given; in short: as §4

Row | SMILES | Loss of righting reflex [mg/kg]
44 | CN(C)CCC=C1c2ccccc2COc2ccccc21 [DOXEPIN] | 40
45 | COC(=O)NC1=NC(c2ccccc2-c2ccccc2)CN1 (stereo unspecified) | 70
46 | COC(=O)NC1=NC(c2ccccc2F)CN1 (stereo unspecified) | 210
47 | COC(=O)NC1=NC(c2cccc(OC)c2)CN1 (stereo unspecified) | 182

species on record: Rattus norvegicus; assay: Inhibition of the 5-HT [14C]5-HT uptake by rat brain slices In vitro; type: functional; settings: not given
In short: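 Rat cerebral cortex slices, 5 mg tissue per mL Krebs-Henseleit buffer, incubated at 37 °C with [3H]NE or [14C]5-HT; blanks at 4 °C, undosed controls. Stopped after 20 min by filtration; slice radioactivity counted; IC50 from linear regression of uptake inhibition.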

Row | SMILES | IC50 [µM]
48 | COC(=O)NC1=NC(c2c(Cl)cccc2Cl)CN1 (stereo unspecified) | > 100

species on record: Rattus norvegicus; assay: Inhibition of the NE [3H]Norepinephrine uptake by rat brain slices In vitro; type: functional; settings: not given

Row | SMILES | IC50 [µM]
49 | COC(=O)NC1=NC(c2c(Cl)cccc2Cl)CN1 (stereo unspecified) | > 100

species on record: Mus musculus; assay: Mouse behavior activity was determined; S-D=Stimulant-Depressant; type: functional, organism-based; settings: not given; in short: as §2

Row | SMILES | Mouse behavior activity
50 | COC(=O)NC1=NCC(c2ccccc2)N1C (stereo unspecified) | Stimulant-Depressant
51 | CCOc1ccccc1OCC1CNCCO1 (stereo unspecified) [VILOXAZINE] | Stimulant-Depressant
52 | CCOC(=O)NC1=NCC2c3ccccc3CCN12 (stereo unspecified) | Stimulant-Depressant
53 | CCOC(=O)NC1=NC(c2ccc(F)cc2)CN1C (stereo unspecified) | Stimulant-Depressant

species on record: Mus musculus; assay: Evaluated for antagonism of reserpine induced hypothermia; type: functional; settings: not given; in short: as §1

Row | SMILES | HYPO [mg/kg]
54 | COC(=O)NC1=NC(c2ccccc2-c2ccccc2)CN1 (stereo unspecified) | >20
55 | COC(=O)NC1=NC(c2ccccc2F)CN1 (stereo unspecified) | <0.5
56 | COC(=O)NC1=NC(c2c(Cl)cccc2Cl)CN1 (stereo unspecified) | <0.5
57 | CCOC(=O)NC1=NC(c2ccc(F)cc2)CN1C (stereo unspecified) | <0.5
58 | COC(=O)NC1=NC(c2c(Cl)cccc2Cl)CN1C (stereo unspecified) | <0.5

tested on: not listed separately; assay: Lethal dose in mouse, in groups of ten; type: toxicity, organism-based; settings: in vivo

Row | SMILES | LD50 [mg/kg]
59 | CN(C)CCC=C1c2ccccc2COc2ccccc21 [DOXEPIN] | 50
60 | COC(=O)NC1=NCC2c3ccccc3CCN12 (stereo unspecified) | 200
61 | COC(=O)NC1=NCC(c2ccccc2)N1C (stereo unspecified) | 200
62 | CCOc1ccccc1OCC1CNCCO1 (stereo unspecified) [VILOXAZINE] | 200
63 | CCOC(=O)NC1=NCC2c3ccccc3CCN12 (stereo unspecified) | 200
64 | COC(=O)NC1=NC(c2ccccc2C)CN1C (stereo unspecified) | 200
65 | COC(=O)NC1=NC(c2ccccc2-c2ccccc2)CN1 (stereo unspecified) | 200
66 | COC(=O)NC1=NC(c2ccccc2F)CN1 (stereo unspecified) | 255
67 | COC(=O)NC1=NC(c2cccc(OC)c2)CN1 (stereo unspecified) | 700
68 | COC(=O)NC1=NC(c2c(Cl)cccc2Cl)CN1 (stereo unspecified) | 300
69 | CCOC(=O)NC1=NC(c2ccc(F)cc2)CN1C (stereo unspecified) | 200
70 | COC(=O)NC1=NC(c2ccccc2F)CN1C (stereo unspecified) | 254
71 | COC(=O)NC1=NC(c2ccc(C(C)C)cc2)CN1 (stereo unspecified) | 500
